In experiment [1] the target is T1, Alpha-1D adrenergic receptor (Rattus norvegicus, UniProt P23944).
T1 sequence (P23944 whole entry): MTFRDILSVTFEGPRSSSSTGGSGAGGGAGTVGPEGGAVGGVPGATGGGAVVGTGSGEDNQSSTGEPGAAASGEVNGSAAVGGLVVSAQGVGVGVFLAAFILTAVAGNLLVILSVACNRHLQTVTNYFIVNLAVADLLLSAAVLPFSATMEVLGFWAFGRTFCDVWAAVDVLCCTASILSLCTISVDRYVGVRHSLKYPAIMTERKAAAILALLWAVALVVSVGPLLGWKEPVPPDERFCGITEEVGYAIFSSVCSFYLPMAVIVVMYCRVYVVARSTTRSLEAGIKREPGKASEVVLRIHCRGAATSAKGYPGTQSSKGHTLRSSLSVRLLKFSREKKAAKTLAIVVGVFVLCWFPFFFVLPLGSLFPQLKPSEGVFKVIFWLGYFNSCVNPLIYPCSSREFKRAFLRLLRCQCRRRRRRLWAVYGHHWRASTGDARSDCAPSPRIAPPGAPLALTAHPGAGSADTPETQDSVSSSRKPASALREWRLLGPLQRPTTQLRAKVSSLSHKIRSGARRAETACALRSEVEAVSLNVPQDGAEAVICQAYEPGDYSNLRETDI
The experiment can be described thus: Antagonist activity at adrenergic Alpha-1D receptor in rat aorta. The experiment is classed as functional, tissue-based. The note with it: read-out: pA2 (converted). A digest of the protocol:
(§1)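 Isolated tissues: guinea pig spleen (α1B), rat aorta (α1D), rat tail artery (α1A). Two cumulative noradrenaline concentration-response curves per tissue, 60 min apart, without then with antagonist. Apparent pA2 = −log[B] + log(r − 1), where r is the ratio of agonist EC50 with and without antagonist. EC50 taken at the curve midpoint. Means ± SEM, 4–8 separate experiments.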

For experiment [2], the target named is T2, Alpha-1A adrenergic receptor (Rattus norvegicus, UniProt P43140).
T2 sequence (P43140 whole entry): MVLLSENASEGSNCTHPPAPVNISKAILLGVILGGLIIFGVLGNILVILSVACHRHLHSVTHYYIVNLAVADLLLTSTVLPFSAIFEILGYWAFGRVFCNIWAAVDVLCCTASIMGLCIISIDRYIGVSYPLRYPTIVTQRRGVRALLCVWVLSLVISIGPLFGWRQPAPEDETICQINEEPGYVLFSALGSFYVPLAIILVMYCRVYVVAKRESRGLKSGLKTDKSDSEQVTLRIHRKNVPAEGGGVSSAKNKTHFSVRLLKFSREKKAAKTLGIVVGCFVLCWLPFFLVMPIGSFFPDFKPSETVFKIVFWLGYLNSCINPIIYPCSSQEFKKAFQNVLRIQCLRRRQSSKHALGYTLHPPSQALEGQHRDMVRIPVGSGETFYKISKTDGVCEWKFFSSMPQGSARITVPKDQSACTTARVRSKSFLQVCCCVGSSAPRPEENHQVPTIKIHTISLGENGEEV
As to the kind of experiment: Antagonist activity at adrenergic alpha1A receptor in rat tail artery. To be noted: read-out: pA2 (converted). The experiment is classed as functional, tissue-based. A digest of the protocol: as §1

Experiment [3] concerns the target Alpha-1B adrenergic receptor (Cavia porcellus). The experiment can be described thus: Antagonist activity at adrenergic Alpha-1B receptor in guinea pig spleen. To be noted: read-out: pA2 (converted).
For experiment [4], the target named is Alpha-1 adrenergic receptor (Rattus norvegicus). The experiment can be described thus: Binding affinity to adrenergic alpha1 receptor in rat brain.

SMILES strings stand for the structures.

These results are taken from ChEMBL document CHEMBL1255177, “Search for influence of spatial properties on affinity at α1-adrenoceptor subtypes for phenylpiperazine derivatives of phenytoin” (Bioorg Med Chem Lett, 2010).

For `CCOC(=O)C(C)N1C(=O)N(CC(O)CN2CCN(c3ccccc3OC)CC2)C(c2ccccc2)(c2ccccc2)C1=O` (centres undefined), the Kb in experiment [1] was 70.8 nM.

For the molecule `CN1C(=O)N(CC(O)CN2CCN(c3ccccc3F)CC2)C(c2ccccc2)(c2ccccc2)C1=O` (centres undefined), the figures for the Kb in experiment [2], in experiment [3] and in experiment [1] were 891 nM, 1820 nM and 245 nM, respectively. Moreover, in experiment [4], affinity was put at a Ki of 562 nM.

As for `COC(=O)CN1C(=O)N(CC(O)CN2CCN(c3ccccc3)CC2)C(c2ccccc2)(c2ccccc2)C1=O` (centres undefined), the Kb in experiment [1] was 4370 nM. As to `COc1ccccc1N1CCN(CC(O)CN2C(=O)NC(=O)C2(c2ccccc2)c2ccccc2)CC1` (centres undefined), the Kb in experiment [1] is 112 nM. The same measure, in the same setting: to `CCOC(=O)CN1C(=O)N(CC(O)CN2CCN(c3ccccc3OC)CC2)C(c2ccccc2)(c2ccccc2)C1=O` (centres undefined) belongs 1350 nM.

As for `CCOc1ccccc1N1CCN(CC(O)CN2C(=O)N(C(C)C(=O)OC)C(=O)C2(c2ccccc2)c2ccccc2)CC1` (centres undefined), in experiment [1], the Kb was 269 nM. Same read-out and setting: to `COc1ccccc1N1CCN(CC(O)CN2C(=O)N(C)C(=O)C2(c2ccccc2)c2ccccc2)CC1` (centres undefined) belongs 141 nM.

In the case of `CCOc1ccccc1N1CCN(CC(O)CN2C(=O)N(C)C(=O)C2(c2ccccc2)c2ccccc2)CC1` (centres undefined), the Kb in experiment [1] is 195 nM.

With `COC(=O)C(C)N1C(=O)N(CC(O)CN2CCN(c3ccccc3OC)CC2)C(c2ccccc2)(c2ccccc2)C1=O` (centres undefined), the results for the Kb in experiment [2], in experiment [3] and in experiment [1] were 155 nM, 851 nM and 347 nM, respectively. In experiment [4], this molecule gave a Ki of 105 nM. Taken in the same sequence, the figures for `COC(=O)CN1C(=O)N(CC(O)CN2CCN(c3ccccc3OC)CC2)C(c2ccccc2)(c2ccccc2)C1=O` (centres undefined) were 224 nM, 1260 nM, 295 nM and 200 nM.
